# Results: ChEMBL document CHEMBL3739276, “Discovery of A-971432, An Orally Bioavailable Selective Sphingosine-1-Phosphate Receptor 5 (S1P5) Agonist for the Potential Treatment of Neurodegenerative Disorders” (J Med Chem, 2015)
# Active and inactive are the calls of the source. The calls are words filed in the database; no cut-off is given here.
# Tests used:
# Mus musculus = assay: Decrease in pulmonary antigen challenge-induced MCP1 level in CD1 mouse at 0.3 to 30 mg/kg, po qd; format: functional, organism-based
# Procedure, shortened: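 Part of a 41-assay multiplexed in vivo screening panel run at Melior Discovery. CD1 mice received 0.3, 3 and 30 mg/kg orally once daily; endpoints were compared with vehicle-treated mice.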
# [1] = Half life in beagle dog plasma at 1 mg/kg, iv; format: ADME, organism-based, Canis lupus familiaris
# Rattus norvegicus [2] = assay: Cardiotoxicity in Sprague-Dawley rat assessed as increase in mean arterial pressure at 30 mg/kg, iv administered for 30 mins; format: toxicity, organism-based, Artery; conditions: in vivo, 0.5 h
# Procedure, shortened: (§1)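 Male Sprague-Dawley rats (327-400 g) under Inactin anaesthesia (100 mg/kg ip), with femoral arterial catheters for arterial pressure and heart rate, and a left-ventricular catheter for dP/dt at 50 mmHg. After a 30 min baseline, three sequential 30 min IV infusions of 3, 10 and 30 mg/kg in 20% DMA/40% PG/40% PEG-400. Treated n=4, vehicle n=5; unpaired t tests; plasma sampled after each infusion.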
# [3] = AUC in cynomolgus monkey plasma at 1 mg/kg, iv; format: ADME, organism-based, Macaca fascicularis
# [4] = Half life in Sprague-Dawley rat plasma at 1 mg/kg, po; format: ADME, organism-based
# [5] = Plasma concentration in Sprague-Dawley rat at 30 mg/kg, iv administered for 30 mins; format: ADME, organism-based
# [6] = Half life in BALB/C mouse plasma at 2 mg/kg, iv; format: ADME, organism-based
# Rattus norvegicus [7] = assay: Toxicity in Sprague-Dawley rat assessed as change in lymphocytes at 10 to 100 mg/kg, po qd measured on day 14; format: organism-based; conditions: in vivo
# [8] = Plasma concentration in C57BL6J mouse at 0.1 mg/kg, po qd administered for 21 days during spontaneous alteration T-maze assay; format: ADME, organism-based
# Procedure, shortened: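 Male C57BL/6J mice aged 12 months (n = 20), with 2-month-old mice (n = 11) as young controls. Randomized and blinded. Single daily oral doses (10 mL/kg) for 21 days. On day 21, dosed 225 min before a spontaneous-alternation trial in a gray Plexiglas T-maze. Exposure measured in plasma and brain. One-way ANOVA.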
# [9] = target: Sphingosine 1-phosphate receptor 2 (Homo sapiens) (UniProt O95136); assay: Agonist activity at S1P2 receptor (unknown origin) expressed in CHO cell membranes up to 10 uM after 30 mins by GTPgammaS binding assay; format: functional
# [10] = Tmax in BALB/C mouse plasma at 2 mg/kg, po; format: ADME, organism-based
# Cytochrome P450 1A2 = target: T1, Cytochrome P450 1A2 (Homo sapiens, UniProt P05177); assay: Inhibition of CYP1A2 (unknown origin); format: ADME
# T1 sequence (P05177 whole entry): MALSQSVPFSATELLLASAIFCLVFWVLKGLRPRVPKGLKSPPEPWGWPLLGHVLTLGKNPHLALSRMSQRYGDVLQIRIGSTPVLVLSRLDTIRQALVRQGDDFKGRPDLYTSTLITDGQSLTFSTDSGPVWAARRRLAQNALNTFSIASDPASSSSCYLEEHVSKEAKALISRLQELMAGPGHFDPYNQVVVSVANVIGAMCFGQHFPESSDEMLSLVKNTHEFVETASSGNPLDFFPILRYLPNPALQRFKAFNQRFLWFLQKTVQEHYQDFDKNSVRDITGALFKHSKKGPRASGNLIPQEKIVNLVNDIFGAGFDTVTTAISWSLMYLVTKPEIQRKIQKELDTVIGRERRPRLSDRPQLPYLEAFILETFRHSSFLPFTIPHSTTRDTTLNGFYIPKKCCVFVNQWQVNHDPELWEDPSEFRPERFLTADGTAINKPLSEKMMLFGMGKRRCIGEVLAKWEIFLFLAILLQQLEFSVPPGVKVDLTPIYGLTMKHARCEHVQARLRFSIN
# [11] = Cmax in BALB/C mouse brain at 2 mg/kg, po; format: ADME, organism-based; set-up: dose 2 mg/kg, route oral
# [12] = target: Sphingosine 1-phosphate receptor 3 (Homo sapiens, UniProt Q99500); assay: Agonist activity at S1P3 receptor (unknown origin) expressed in CHO cell membranes up to 10 uM after 30 mins by GTPgammaS binding assay; format: functional
# [13] = Clearance in Sprague-Dawley rat plasma at 1 mg/kg, iv; format: ADME, organism-based
# Rattus norvegicus [14] = assay: Cardiotoxicity in Sprague-Dawley rat assessed as bradycardia at 3 to 30 mg/kg, iv administered for 30 mins; format: toxicity, organism-based; conditions: in vivo, 0.5 h; procedure, shortened: as §1
# Rattus norvegicus [15] = assay: Cardiotoxicity in Sprague-Dawley rat assessed as decrease in cardiac contractility at 30 mg/kg, iv administered for 30 mins; format: toxicity, organism-based, Heart; set-up: scale not given: the % may be the effect or the level left; conditions: in vivo, 0.5 h; procedure, shortened: as §1
# [16] = Cmax in Sprague-Dawley rat plasma at 1 mg/kg, po; format: ADME, organism-based; set-up: dose 1 mg/kg, route oral
# Rattus norvegicus [17] = assay: Toxicity in female Sprague-Dawley rat assessed as increase in liver weight at 100 mg/kg, po qd measured on day 14; format: organism-based; conditions: in vivo
# Rattus norvegicus [18] = assay: Lymphopenia activity in Sprague-Dawley rat assessed as change in lymphocyte counts at 30 mg/kg, po measured 5 hrs post dose; format: ADME, organism-based; conditions: in vivo
# [19] = Cmax in Sprague-Dawley rat brain at 2 mg/kg, po; format: ADME, organism-based; set-up: dose 2 mg/kg, route oral
# [20] = Half life in Sprague-Dawley rat brain at 2 mg/kg, po; format: ADME, organism-based
# [21] = AUC in beagle dog plasma at 1 mg/kg, iv; format: ADME, organism-based, Canis lupus familiaris
# [22] = Half-life in CD1 mouse at 10 mg/kg, po; format: ADME, organism-based; conditions: in vivo
# Rattus norvegicus [23] = assay: Lymphopenia activity in Sprague-Dawley rat assessed as change in lymphocyte counts at 100 mg/kg, po measured 5 hrs post dose; format: ADME, organism-based; conditions: in vivo
# [24] = Half life in cynomolgus monkey plasma at 1 mg/kg, po; format: ADME, organism-based, Macaca fascicularis
# [25] = Tmax in beagle dog plasma at 1 mg/kg, po; format: ADME, organism-based, Canis lupus familiaris
# [26] = AUC in Sprague-Dawley rat at 100 mg/kg, po qd measured on day 2 and day 14; format: ADME, organism-based; conditions: in vivo
# Procedure, shortened: (§2)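 Sprague-Dawley rats of both sexes dosed orally once daily for 14 days in a tolerability study; exposure AUC measured on day 2 and day 14.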
# [27] = Half life in BALB/C mouse brain at 2 mg/kg, iv; format: ADME, organism-based
# Rattus norvegicus [28] = assay: Lymphopenia activity in Sprague-Dawley rat assessed as change in lymphocyte counts at 10 mg/kg, po measured 5 hrs post dose; format: ADME, organism-based; conditions: in vivo
# [29] = AUC in BALB/C mouse brain at 2 mg/kg, iv; format: ADME, organism-based
# [30] = Cmax in cynomolgus monkey plasma at 1 mg/kg, po; format: ADME, organism-based, Macaca fascicularis; set-up: dose 1 mg/kg, route oral
# [31] = Tmax in BALB/C mouse brain at 2 mg/kg, po; format: ADME, organism-based
# [32] = Oral bioavailability in beagle dog plasma at 1 mg/kg; format: ADME, organism-based, Canis lupus familiaris
# [33] = AUC in Sprague-Dawley rat at 10 mg/kg, po qd measured on day 2 and day 14; format: ADME, organism-based; conditions: in vivo; procedure, shortened: as §2
# [34] = Oral bioavailability in BALB/C mouse brain at 2 mg/kg; format: ADME, organism-based
# [35] = Plasma concentration in Sprague-Dawley rat at 10 mg/kg, po measured 5 hrs post dose; format: ADME, organism-based
# [36] = Clearance in BALB/C mouse plasma at 2 mg/kg, iv; format: ADME, organism-based
# [37] = Cmax in BALB/C mouse plasma at 2 mg/kg, po; format: ADME, organism-based; set-up: dose 2 mg/kg, route oral
# [38] = AUC in BALB/C mouse brain at 2 mg/kg, po; format: ADME, organism-based
# Chain of Sphingosine 1-phosphate receptor 3 (Q99500 whole entry): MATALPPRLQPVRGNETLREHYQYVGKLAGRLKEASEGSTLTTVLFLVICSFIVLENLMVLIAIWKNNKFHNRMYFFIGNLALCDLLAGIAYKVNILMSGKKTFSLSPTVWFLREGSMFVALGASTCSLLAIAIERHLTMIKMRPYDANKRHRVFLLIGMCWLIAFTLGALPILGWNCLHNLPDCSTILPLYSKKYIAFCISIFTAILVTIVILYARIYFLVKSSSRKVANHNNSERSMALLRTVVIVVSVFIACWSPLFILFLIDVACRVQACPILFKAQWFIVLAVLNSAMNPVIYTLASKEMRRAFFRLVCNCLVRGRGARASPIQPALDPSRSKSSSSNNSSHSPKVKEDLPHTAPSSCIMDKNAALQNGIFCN
# Chain of Sphingosine 1-phosphate receptor 2 (Homo sapiens) (O95136 whole entry): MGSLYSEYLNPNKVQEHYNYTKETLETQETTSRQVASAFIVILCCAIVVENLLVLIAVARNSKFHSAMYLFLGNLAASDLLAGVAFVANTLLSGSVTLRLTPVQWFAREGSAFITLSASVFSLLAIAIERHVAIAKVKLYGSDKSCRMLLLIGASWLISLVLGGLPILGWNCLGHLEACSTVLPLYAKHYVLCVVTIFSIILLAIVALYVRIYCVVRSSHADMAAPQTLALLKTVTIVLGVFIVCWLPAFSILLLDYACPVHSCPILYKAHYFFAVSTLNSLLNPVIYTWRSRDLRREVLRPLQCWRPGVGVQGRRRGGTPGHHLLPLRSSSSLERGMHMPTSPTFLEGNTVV
compound,measurement,setting,value
O=C(O)C1CN(Cc2ccc(OCc3ccc(Cl)c(Cl)c3)cc2)C1,Activity,Mus musculus,inactive
same,half-life,[1],9.3 h
same,Activity,Rattus norvegicus [2],16%
same,AUC,[3],6400 ng·h/mL
same,half-life,[4],14 h
same,concentration at 0.5 h,[5],20300 ng/mL
same,half-life,[6],7.6 h
same,Activity,Rattus norvegicus [7],Non-toxic
same,concentration at 504 h,[8]; in vivo,28.3 ng/g
same,concentration at 504 h,[8]; plasma,41.6 ng/mL
same,Activity,[9],inactive
same,Tmax,[10],2 h
same,INH,Cytochrome P450 1A2,> 20 µM
same,Cmax,[11],43 ng/mL
same,Activity,[12],inactive
same,clearance,[13],2.67 mL/min/kg
same,Activity,Rattus norvegicus [14],Non-toxic
same,Activity,Rattus norvegicus [15],10%
same,Cmax,[16],400 ng/mL
same,Activity,Rattus norvegicus [17],30%
same,Activity,Rattus norvegicus [18],Non-toxic
same,Cmax,[19],120 ng/mL
same,half-life,[20],15 h
same,AUC,[21],12000 ng·h/mL
same,half-life,[22],5.7 h
same,Activity,Rattus norvegicus [23],Non-toxic
same,half-life,[24],6.7 h
same,Tmax,[25],1.5 h
same,AUC,[26],670000 ng·h/mL
same,half-life,[27],9.8 h
same,Activity,Rattus norvegicus [28],Non-toxic
same,AUC,[29],3200 ng·h/mL
same,Cmax,[30],650 ng/mL
same,Tmax,[31],2 h
same,bioavailability,[32],92%
same,AUC,[33],43000 ng·h/mL
same,bioavailability,[34],56%
same,concentration at 5 h,[35],1800 ng/mL
same,clearance,[36],4 mL/min/kg
same,Cmax,[37],300 ng/mL
same,AUC,[38],1600 ng·h/mL
